Results published in ChEMBL document CHEMBL3132796 (Medchemcomm, 2013).
Values belong to the compound of their own block, whether it stands above or below them. Active and inactive are the calls of the source. The calls are words filed in the database; no cut-off is given here.

Columns and labels:
Sphingosine kinase 1 [1] = target: T1, Sphingosine kinase 1 (Homo sapiens, UniProt Q9NYA1); test: Activity at recombinant SK1 (unknown origin) using ATP at 250 uM relative to control
PAMSC [2] = test: Inhibition of DNA synthesis in human PAMSC cells assessed as [3H]-thymidine incorporation into DNA at 300 nM after 24 hrs; format: functional, cell-based
Procedure, shortened: (§1)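 Pulmonary arterial smooth muscle cells were grown to 60% confluency and quiesced 24 h in basal medium with 0.1% eFCS. They were then treated with inhibitor in DMSO (vehicle 0.1% DMSO) for 48 h in complete medium, with [3H]-thymidine (0.25 µCi/mL) added for the final 24 h. Cells were washed with TCA, solubilised in SDS/NaOH and counted by scintillation. Each concentration was run in triplicate.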

[3] = target: T2, Sphingosine kinase 2 (Homo sapiens) (UniProt Q9NRA0); settings: 1.5 uM
T2 sequence (whole entry): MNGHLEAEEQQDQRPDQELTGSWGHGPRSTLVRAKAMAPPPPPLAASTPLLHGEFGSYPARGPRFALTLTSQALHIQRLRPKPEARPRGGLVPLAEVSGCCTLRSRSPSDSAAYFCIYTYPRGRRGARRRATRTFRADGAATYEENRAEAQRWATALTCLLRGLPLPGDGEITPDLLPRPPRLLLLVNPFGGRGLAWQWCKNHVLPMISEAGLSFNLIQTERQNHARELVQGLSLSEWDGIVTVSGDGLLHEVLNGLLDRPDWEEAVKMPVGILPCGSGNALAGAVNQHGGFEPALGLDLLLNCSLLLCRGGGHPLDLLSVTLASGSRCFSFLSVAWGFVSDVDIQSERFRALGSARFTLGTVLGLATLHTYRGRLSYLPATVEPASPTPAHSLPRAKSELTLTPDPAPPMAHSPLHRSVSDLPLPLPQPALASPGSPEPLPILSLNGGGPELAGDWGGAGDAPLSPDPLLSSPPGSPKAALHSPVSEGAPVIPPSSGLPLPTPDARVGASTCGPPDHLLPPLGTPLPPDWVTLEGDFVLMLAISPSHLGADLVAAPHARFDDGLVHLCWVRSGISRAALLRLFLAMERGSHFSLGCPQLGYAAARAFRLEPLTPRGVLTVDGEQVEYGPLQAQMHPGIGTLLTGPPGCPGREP

[4] = target: T2, Sphingosine kinase 2 (Homo sapiens); settings: 50 uM
Sphingosine kinase 2 [5] = target: T3, Sphingosine kinase 2 (Homo sapiens, UniProt Q9NRA0); test: Inhibition of SK2 (unknown origin)
T3 sequence (Q9NRA0 whole entry): T2 sequence (whole entry)
Procedure, shortened: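 Purified SK2 (37 ng) run 30 min at 30 °C with 10 µM sphingosine complexed to fatty-acid-free BSA (0.2 mg/mL final) and 250 µM [γ-32P]ATP in 10 mM MgCl2. Buffer: 20 mM Tris pH 7.4 with phosphatase/protease inhibitors and 400 mM KCl. Inhibitor added in DMSO; control 5% v/v DMSO. Sphingosine level matches the SK2 Km.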

[6] = target: T2, Sphingosine kinase 2 (Homo sapiens); test: Inhibition of purified SK2 (unknown origin) using sphingosine and [gamma-32P]ATP as substrate at 50 uM after 30 mins relative to control
Procedure, shortened: (§2)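 Buffer: 20 mM Tris pH 7.4 with EDTA, phosphatase and protease inhibitors, 20% glycerol and 400 mM KCl. Inhibitors were added in DMSO; control was 5% v/v DMSO.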

Sphingosine kinase 2 [7] = target: T3, Sphingosine kinase 2; test: Inhibition of purified SK2 (unknown origin) using sphingosine and [gamma-32P]ATP as substrate after 30 mins
Procedure, shortened: as §2

Sphingosine kinase 1 [8] = target: T1, Sphingosine kinase 1; test: Inhibition of recombinant SK1 (unknown origin) using sphingosine and [gamma-32P]ATP as substrate after 30 mins
PAMSC [9] = settings: Homo sapiens, 10 to 100 nM
[10] = Decrease of SK1 expression in human PAMSC cells at 100 nM after 24 hrs by Western blot analysis in presence of proteasomal inhibitor MG132; format: functional, cell-based
[11] = Decrease of SK1 expression in human PAMSC cells at 100 nM after 24 hrs by Western blot analysis; format: functional, cell-based
[12] = target: T2, Sphingosine kinase 2 (Homo sapiens); test: Activity at purified SK2 (unknown origin) using ATP at 250 uM relative to control
[13] = Decrease of SK1 expression in human PAMSC cells at 10 uM after 24 hrs by Western blot analysis in presence of proteasomal inhibitor MG132; format: functional, cell-based
[14] = Decrease of SK1 expression in human PAMSC cells at 10 uM after 24 hrs by Western blot analysis; format: functional, cell-based
PAMSC [15] = test: Inhibition of DNA synthesis in human PAMSC cells assessed as [3H]-thymidine incorporation into DNA at 100 nM to 1 uM after 24 hrs; format: functional, cell-based
Procedure, shortened: as §1

T1 sequence (Q9NYA1 whole entry): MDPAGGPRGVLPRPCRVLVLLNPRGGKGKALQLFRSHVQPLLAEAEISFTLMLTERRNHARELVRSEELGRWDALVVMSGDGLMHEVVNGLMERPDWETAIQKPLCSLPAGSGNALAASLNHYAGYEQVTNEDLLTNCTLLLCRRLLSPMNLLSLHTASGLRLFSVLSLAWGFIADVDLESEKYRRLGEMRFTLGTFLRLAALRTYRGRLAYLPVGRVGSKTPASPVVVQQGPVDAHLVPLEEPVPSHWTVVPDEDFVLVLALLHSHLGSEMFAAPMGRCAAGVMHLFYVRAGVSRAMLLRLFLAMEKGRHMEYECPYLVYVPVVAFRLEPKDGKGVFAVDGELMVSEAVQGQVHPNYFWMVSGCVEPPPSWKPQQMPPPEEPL

- inhibition [3]: 73.4%
- inhibition [4]: Active
SMILES: CCCCCCCCCCCCc1ccc(C(=O)N2CCC[C@H]2C(=N)N)cc1
- inhibition (PAMSC [2]): inactive

- IC50 (Sphingosine kinase 2 [7]): 300 µM
- IC50 (Sphingosine kinase 1 [8]): 27.8 µM
SMILES: CCCCCCCCCCCCCCOCC(O)[C@H](C)N(C)C (single isomer, unassigned)

- inhibition [6]: 64.5%
SMILES: CCCCCCCCCCCCCC[C@@H](O)[C@@H](O)[C@H](CO)NC(=S)Nc1ccc(F)cc1

- IC50 (Sphingosine kinase 2 [7]): 766 µM
- IC50 (Sphingosine kinase 1 [8]): 7.1 µM
SMILES: CCCCCCCCCCCCCCC[C@@H](O)[C@H](C)N
- Activity [13]: inactive
- Activity [14]: Active
- Activity (PAMSC [15]): Active

- Activity (Sphingosine kinase 1 [1]): Active
- Activity [12]: Active
SMILES: CCCCCCCCCCCCC/C=C\[C@@H](O)[C@@H](N)CO

- IC50 (Sphingosine kinase 2 [7]): 21.8 µM
- inhibition [6]: 80%
- Activity [12]: Active
- IC50 (Sphingosine kinase 1 [8]): 69 µM
SMILES: CCCCCCCCCCCCCCC[C@@H](O)[C@H](CO)NC(=S)Nc1cccc(C(F)(F)F)c1
- Activity [14]: inactive

The next lines start with the compound.

SMILES: CCCCCCCCCCCCCC[C@H]1OC[C@H](NC(=S)Nc2c(F)c(F)c(F)c(F)c2F)[C@@H]1O
- Activity (Sphingosine kinase 1 [1]): Active

SMILES: O=C(NCc1ccncc1)C12CC3CC(C1)CC(c1ccc(Cl)cc1)(C3)C2 [ABC-294640]
- Ki (Sphingosine kinase 2 [5]): 10 µM

SMILES: CCCCCCCCCCCCCC[C@@H](O)[C@@H](O)[C@H](CO)NC(=O)Nc1ccc(C(F)(F)F)cc1
- inhibition [6]: 53.9%

SMILES: CCCCCCCCCCCCCCC[C@@H](O)[C@H](C)[N+](C)(C)C
- Activity (Sphingosine kinase 1 [1]): Active

SMILES: CCCCCCCCCCCCC/C=C/[C@@H](O)[C@H](CO)NC(=S)Nc1ccc(C(F)(F)F)cc1
- inhibition [6]: Active

SMILES: CCCCCCCCCCCCC/C=C/[C@@H](O)[C@H](CO)NC(=S)Nc1ccc(F)cc1
- inhibition [6]: 79.2%

SMILES: Cc1cc(CS(=O)(=O)c2ccccc2)cc(OCc2ccc(CN3CCC[C@@H]3CO)cc2)c1
- inhibition (PAMSC [9]): inactive
- Activity [10]: inactive
- Activity [11]: Active

SMILES: CCCCCCCCCCCCCCC[C@@H](O)[C@H](CO)NC(=S)Nc1cccc(F)c1
- Activity (Sphingosine kinase 1 [1]): Active
- inhibition [6]: Active
- Activity [12]: Active
